In article PMC7864382 (Clinical cancer research : an official journal of the …, 2020):
“And” between values parts separate entries of the source, which are not always exact repeats. Equal entries are not always repeated. Where two headings read alike, the source gives them in different places.

How the values were obtained:
[1] = human; ref earlier clinical trials; cited from earlier work
CU_TNBC_004 PDX model [2] = assay: SA-β-gal staining and H&E of PDX tumors; assay type: in vivo, mouse
Outline: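 PDX tumors were grown subcutaneously in both flanks. At 150–300 mm³ mice were randomized to vehicle, 0.5 mg/kg daily, 30 mg/kg daily, or combination by oral gavage. Tumors were OCT-embedded, frozen in liquid nitrogen, and cryosectioned. Slides were fixed and stained for SA-β-gal activity at pH 6.0. Matched H&E slides were reviewed by a pathologist to confirm tumor cells. Images were taken at 40×.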

CAL51 FUCCI cells = assay: FUCCI cell-cycle analysis and relative growth; assay type: cell-based, Human; conditions: 100 nmol/L each, 0 to 96 hours
Outline: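 CAL51 cells transduced with the FUCCI biosensor (G1 red, S/G2–M green) were plated and treated with each test compound at 100 nmol/L, alone or combined. Live-cell fluorescence microscopy in an environmentally controlled chamber ran from 0 to 96 h. Relative growth came from time-lapse image growth curves. Combination was compared with single agents at 72 and 96 h.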

[3] = tested on: patients with ER+/HER2− metastatic breast cancer; conditions: cited from earlier work
TNBC patients = conditions: alisertib monotherapy, 14 TNBC patients, phase II trial; cited from earlier work
CU_TNBC_007 PDX model = assay: Tumor growth inhibition in TNBC PDX model CU_TNBC_007; assay type: in vivo, mouse; conditions: TAK-228 0.5 mg/kg daily, alisertib 30 mg/kg daily, vs vehicle
Outline: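 PDX tumor sections were implanted subcutaneously via 12-gauge trocar into both flanks. At a mean of 150–300 mm³ mice were randomized to four arms: vehicle, 0.5 mg/kg daily, 30 mg/kg daily, or combination, all given by oral gavage. Calipers were read twice weekly and volume = length × width² × 0.52. TGI = [1 − (mean final treated volume / mean final vehicle volume)] × 100.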

[4] = tested on: patients with advanced solid tumors
CU_TNBC_004 PDX model [5] = assay: Tumor growth inhibition in TNBC PDX model CU_TNBC_004; assay type: in vivo, mouse; conditions: CU_TNBC_004 (alisertib-resistant); TAK-228 0.5 mg/kg daily, alisertib 30 mg/kg daily, p.o.; vs vehicle
Outline: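 Tumor sections were implanted subcutaneously into both flanks by 12-gauge trocar. At an average of 150–300 mm³, mice were randomized to four arms: vehicle, 0.5 mg/kg daily, 30 mg/kg daily, or both combined, all by oral gavage. Caliper measurements and body weights were taken twice weekly; volume = length × width² × 0.52. TGI = [1 − (mean final treated volume/mean final vehicle volume)] × 100.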

[6] = tested on: pS6RP, p4EBP1, survivin in MDA-MB-468 and HCC1937 cells; assay: Immunoblotting of mTOR pathway effectors and survivin; assay type: cell-based, Human; conditions: immunoblot, 50 nmol/L at 24 hours, 100 nmol/L at 72 hours; for pS6RP (mTOR pathway effector) level: alisertib-sensitive and -resistant TNBC cell lines
Outline: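 Cells were seeded in 6-well plates for 24 h, then exposed to test compounds at 50 nmol/L for 24 h or 100 nmol/L for 72 h, alone or combined. Cells were harvested with trypsin/EDTA and lysed. 50 µg protein was run on 4–12% Bis-Tris gels and transferred to nitrocellulose. Primary antibodies (S6RP, pS6RP, 4EBP1, p4EBP1, survivin, α-tubulin) were used at 1:1,000 overnight, with DyLight secondaries and infrared imaging.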

[7] = Phase I trial pharmacokinetics in human plasma; assay type: in vivo
CU_TNBC_004 PDX model [8] = assay: Immunofluorescence; assay type: in vivo, mouse; conditions: CU_TNBC_004 tumors
Outline: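 PDX tumor pieces were implanted subcutaneously by trocar into both flanks. At 150–300 mm³ mice were randomized to vehicle, 0.5 mg/kg daily, 30 mg/kg daily, or combination, all by oral gavage. Frozen OCT tumor sections were fixed and blocked (1% BSA/PBS, 1 h, 37°C), then stained with BAX and DR5 primaries and Alexa Fluor 488/555 secondaries (1 h, 37°C). DAPI counterstain was followed by confocal imaging at 60×.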

[9] = single-agent alisertib, standard dosing schedule
[10] = human, plasma, oral, 1 mg, TAK-228 combo dose with alisertib, 1 mg cohort
[11] = human, plasma, oral, 1 mg, TAK-228 run-in dose (single agent), 1 mg cohort
[12] = human, plasma, oral, 3 mg, TAK-228 run-in dose (single agent), 3 mg cohort

Compound: COc1cc(Nc2ncc3c(n2)-c2ccc(Cl)cc2C(c2c(F)cccc2OC)=NC3)ccc1C(=O)O [alisertib]
- half-life [1]: approximately 20 hours
- Senescent cells by SA-β-gal staining (CU_TNBC_004 PDX model [2]): scattered senescent cells
- Cell-cycle status (FUCCI) (CAL51 FUCCI cells): continued progression through the cell cycle
- grade ≥3 neutropenia or stomatitis ([3]; intermittent alisertib schedule in combination with fulvestrant): no grade ≥3 neutropenia or stomatitis
- grade 3 to 4 neutropenia [3, 9]: 57%
- grade 3 to 4 stomatitis [3, 9]: 15%
- median progression-free survival (TNBC patients): 1.5 months
- TGI (CU_TNBC_007 PDX model): 51.74% and 51.7%
- MTD / RP2D of alisertib in combination with TAK-228 ([4]; b.i.d. days 1 to 7 of a 21-day cycle, oral): 30 mg
- Most common toxicities attributed to the drug(s) ([4]; in vivo): neutropenia and fatigue
- TGI (CU_TNBC_004 PDX model [5]): 35.09% and 35.1%
- survivin (antiapoptotic protein) level [6]: increase
- pS6RP (mTOR pathway effector) level [6]: increase

Compound: CC(C)n1nc(-c2ccc3oc(N)nc3c2)c2c(N)ncnc21 [TAK-228]
- Senescent cells by SA-β-gal staining (CU_TNBC_004 PDX model [2]): not observed
- half-life ([7]; TAK-228 combo dose with alisertib, 2 mg cohort): 6.0 ± 2.1 h
- AUC [7, 10]: 47.4 ± 13.8 ng·h/mL
- AUC [7, 11]: 46.7 ± 13.1 ng·h/mL
- Cmax [7, 10]: 8.6 ± 4.2 ng/mL
- Cmax [7, 11]: 7.7 ± 2.6 ng/mL
- Cmax ([7]; human, plasma, oral, 2 mg, TAK-228 combo dose with alisertib, 2 mg cohort): 24.7 ± 13.6 ng/mL
- Cmax ([7]; human, plasma, oral, 2 mg, TAK-228 run-in dose (single agent), 2 mg cohort): 24.2 ± 8.8 ng/mL
- AUC [7, 12]: 154 ± 110 ng·h/mL
- Cmax [7, 12]: 25.7 ± 9.4 ng/mL
- Tmax ([7]; human, plasma, oral, 3 mg, Tmax, TAK-228 run-in dose (single agent), 3 mg cohort): 1.3 ± 1.1 h
- Cell-cycle status (FUCCI) (CAL51 FUCCI cells): continued progression through the cell cycle
- TGI (CU_TNBC_007 PDX model): 30.73% and 30.7%
- Patients with adverse effects at least possibly related to the drug ([4]; 18 patients, combination treatment): 72%
- Most common toxicities attributed to the drug(s) ([4]; attribution to TAK-228 alone, alisertib alone or both drugs): Rash
- Dose reduction of the drug required ([4]; combination treatment, all dose levels): 3 patients
- MTD / RP2D of TAK-228 in combination with alisertib ([4]; daily, continuous dosing, oral): 2 mg
- TGI (CU_TNBC_004 PDX model [5]): 54.47% and 54.5%
- cytoplasmic BAX (CU_TNBC_004 PDX model [8]): increase
- p4EBP1 level [6]: decrease
- survivin (antiapoptotic protein) level [6]: decrease
- pS6RP (mTOR pathway effector) level [6]: decrease
